Screening data deposited in PubChem BioAssay by NMMLSC.
This is a sample that favours compounds with a hit; in the whole collection about 2.5% have one here.
ABCB1 inh: inhibitors of human ABCB1 transporter, ABCG2 counter-screen. CCRF-Adr cells, JC-1 efflux, flow cytometry. inhibition, % at 6.6 µM. hit rate 0.067% among 190,000; in the data active = inhibition above about 40%;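 note: 0% = vehicle and 100% = reference inhibitor; higher value means more JC-1 retained so stronger ABCB1 efflux block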
Efflux pump inh: inhibitors of Candida antifungal efflux pumps expressed in yeast. S. cerevisiae Candida pump triplex, Nile Red efflux. inhibition, % at 10 µM. hit rate 0.44% among 330,000. AID 485275;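 active = plate passing quality check with inhibition over a set limit, or well fluorescence over plate mean plus 4 SD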;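 note: Nile Red retained in pooled yeast measured as flow cytometry median fluorescence; 0% = buffer negative control and 100% = Enniatin B positive control; higher means more Nile Red kept so more efflux inhibition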
MEKK3 PB1 HTS: modulators (inhibitors or enhancers) of MEK5 binding to human MEKK3 PB1 domain | bead-based flow cytometry, Alexa488-MEK5 binding to MEKK3; actives lie on both sides; 0 = blocked by unlabeled MEK5, 100 = vehicle | hit rate 1.4% among 290,000 | AID 1529 | binding response (% of control), % at 10 µM | Q99759;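 active = binding response more than 3 SD above or below the average of its plate-row segment, actives on both sides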;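 note: Alexa488 bead fluorescence after subtracting the streptavidin-only scavenger bead signal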
ABCG2 block: blocks JC-1 efflux by human ABCG2 transporter; IgMXP3 cells, flow cytometry; inhibition, % at 6.6 µM; hit rate 0.1% among 190,000; AID 1325;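 active = inhibition above 80%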;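 note: 0% = DMSO and 100% = nicardipine control wells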
Target sequence (Q9UNQ0 whole entry, looked up): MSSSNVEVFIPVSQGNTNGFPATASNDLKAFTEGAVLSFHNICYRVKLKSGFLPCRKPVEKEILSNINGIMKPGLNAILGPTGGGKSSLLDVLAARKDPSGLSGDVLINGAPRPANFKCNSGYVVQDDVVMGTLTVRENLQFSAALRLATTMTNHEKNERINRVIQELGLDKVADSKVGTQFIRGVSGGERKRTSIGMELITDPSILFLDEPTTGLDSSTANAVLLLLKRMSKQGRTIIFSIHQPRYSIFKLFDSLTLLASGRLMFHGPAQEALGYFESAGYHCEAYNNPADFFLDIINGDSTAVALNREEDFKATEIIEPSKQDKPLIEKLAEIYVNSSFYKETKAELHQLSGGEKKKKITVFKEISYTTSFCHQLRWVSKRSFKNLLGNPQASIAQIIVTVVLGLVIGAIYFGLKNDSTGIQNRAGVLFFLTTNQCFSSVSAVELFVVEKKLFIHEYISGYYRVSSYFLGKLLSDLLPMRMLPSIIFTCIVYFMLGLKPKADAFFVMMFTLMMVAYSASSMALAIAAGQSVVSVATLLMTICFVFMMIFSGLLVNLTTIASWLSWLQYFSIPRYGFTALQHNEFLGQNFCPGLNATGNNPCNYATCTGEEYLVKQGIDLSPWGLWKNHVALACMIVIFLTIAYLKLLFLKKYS
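Test system: IgMXP3 (ABCG2) plus far-red-tagged CCRF-Adr (ABCB1) cells / Amount: 3 million cells/mL in well / Reagent: JC-1 transporter substrate / Timing: 10 min compound exposure, 25 °C / Signal: flow cytometry, 530 nm JC-1 signal / Read-out: percent efflux inhibition, scaled nicardipine 100% to DMSO 0% / Benchmarks: nicardipine as high control, DMSO as low control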
MEKK2 WT-MEK5: raises or lowers MEK5 binding to wildtype human MEKK2 PB1 domain | Q9Y2U5 | bead flow cytometry, Alexa488-MEK5 binding to MEKK2 WT; actives lie on both sides | binding response (% of control), % at 10 µM | hit rate 1.1% among 290,000 | AID 1531; in the data active = binding response below about 67% or above about 130%
MEKK2 mut-MEK5: signal of MEK5 binding to mutant human MEKK2 PB1 domain | bead flow cytometry, Alexa488-MEK5 binding to MEKK2 mutant | percent response, % at 10 µM | hit rate 0.35% among 290,000 | AID 1530; in the data active = percent response above about 24%, passing the limit was not always enough
MEKK2wt confirm: raises or lowers MEK5 binding to wildtype human MEKK2, retest; binding response (% of control), % at 10 µM; shares compounds with MEKK3 PB1 HTS; bead flow cytometry, Alexa488-MEK5 binding to MEKK2 WT; actives lie on both sides; hit rate 2.4% among 5,900; in the data active = binding response below about 16% or above about 210%; inactive = in between
MEKK2mut-MEK5: signal of MEK5 binding to mutant human MEKK2, retest; shares compounds with MEKK3 PB1 HTS; AID 1893; hit rate 2% among 5,900; percent response, % at 10 µM; bead flow cytometry, Alexa488-MEK5 binding to MEKK2 mutant; in the data active = percent response mostly above about 71%, no sharp cut-off; inactive = mostly below about 38%;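 note: higher means compound restores mutant binding toward wildtype level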
MEKK3-MEK5 inh: confirmation of inhibitors of MEK5 binding to human MEKK3; hit rate 1.8% among 5,900; bead flow cytometry, Alexa488-MEK5 binding to MEKK3; active compounds read low; AID 1894; shares compounds with MEKK3 PB1 HTS; binding response (% of control), % at 10 µM;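 active = binding response below 72% of control, or above a set upper limit, though filed actives all read lower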;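 note: 100% = DMSO only wells and 0% = binding blocked by excess unlabeled MEK5; lower values mean stronger disruption of MEK5 binding to MEKK3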
Numbers without * were called inactive; / = no result shown; [ ] = remark or other dose.

SMILES	ABCB1 inh	Efflux pump inh	MEKK3 PB1 HTS	ABCG2 block	MEKK2 WT-MEK5	MEKK2 mut-MEK5	MEKK2wt confirm	MEKK2mut-MEK5	MEKK3-MEK5 inh
Cc1ccc2[nH]c(=O)c(CN(Cc3cccs3)C(=S)NCC3CCCO3)cc2c1 (centres undefined)	2	0	138*	18	99	0	104	4	107
COc1ccc(NS(=O)(=O)c2cc(C(=O)N3CCN(C(C)=O)CC3)ccc2Cl)cc1	1	0	71*[inhibitor]	2	77	-2	102	4	104
CSc1cccc(NC(=S)N(CCCN2CCCC2)Cc2cccs2)c1	0	0	104	-1	119	6	/	/	/
O=C(NCc1cc([N+](=O)[O-])ccc1O)c1cccc(NS(=O)(=O)c2ccccc2)c1	/	0	101	/	107	3	/	/	/
Cc1cc(Nc2ccc(C)c(C)c2)c2ccccc2n1	/	0	91	/	106	4	/	/	/
C/C(N)=C(/C#N)C(=O)COC(=O)c1ccncc1	0	0	135*	1	113	6	104	2	104
O=C(CCCN1C(=O)c2cccc3cccc(c23)C1=O)N1CCN(c2ncccn2)CC1	1	0	97	2	94	-2	/	/	/
CCOc1ccc2ncc(C(=O)c3ccc(OC)cc3)c(N3CCN(CC)CC3)c2c1	20	0	100	26	499*	1	114	13	105
COc1cc2c(C(=O)NCCCN3CCN(c4cccc(Cl)c4)CC3)cn(C)c(=O)c2cc1OC	0	0	127*	7	146*	13	123	17	105
CC(C)(C)NC(=O)NC(=O)COC(=O)Cc1coc2ccc3ccccc3c12	1	0	143*	16	112	1	95	-3	97
COc1ccccc1N=Nc1ccc(O)c2ncccc12	/	0	95	/	97	-2	/	/	/
O=C(NC1CCCCC1)N1CCNCC1	/	0	99	/	102	1	/	/	/
CC(C)c1ccc(C2N3CC4([N+](=O)[O-])CN2CC([N+](=O)[O-])(C3)C4(C)C)cc1 (centres undefined)	1	0	71*[inhibitor]	5	95	-1	95	-8	96
CCCOc1ccc(-c2nn(-c3ccccc3)cc2/C=C2\SC(N)=NC2=O)cc1C	-1	0	129*	-6	96	-2	94	-1	104
c1ccc(CN2CCC(Nc3nc(-c4cccs4)nc4ccccc34)CC2)cc1	9	0	116	4	188*	27	173	40	112
CC(=O)C1=C(O)C(=O)N(c2ccc(S(=O)(=O)Nc3nccs3)cc2)C1c1ccc([N+](=O)[O-])cc1 (centres undefined)	0	0	57*[inhibitor]	-1	62*[inhibitor]	-47	103	4	105
CCn1c(C)c(C)c2cc(C(=O)NCCCN3CCOCC3)ccc21	/	0	103	/	113	7	/	/	/
C/C(=N\NC(=O)COc1cccc2ccccc12)c1cccs1	/	0	99	/	95	-4	/	/	/
Cc1cccnc1NC(=O)c1ccc(Cl)c(S(=O)(=O)N2CCCCC2)c1	/	0	/	/	/	/	/	/	/
O=C1CCN(S(=O)(=O)c2ccc(Cl)cc2)N1	0	0	117	1	115	8	/	/	/
CCN(CC)c1ccc(/C=N/OCC(=O)Nc2cccc(C)c2)cc1	0	0	104	46	61*[inhibitor]	52	95	-8	99
O=C(NC1CCCCC1)c1cccnc1Sc1ccccc1Cl	/	0	98	/	96	0	/	/	/
Cc1c(NC(=O)CN2C(=O)NC(C)(c3ccccc3)C2=O)c(=O)n(-c2ccccc2)n1C (centres undefined)	0	0	140*	8	103	0	105	0	99
CC(C)(C)c1ccc(S(=O)(=O)n2c(CN3CCOCC3)nc3ccccc32)cc1	2	0	125*	4	120	6	101	0	102
Cc1nc2c3cc(F)ccc3n(Cc3ccc(F)cc3)c2s1	0	0	144*	-3	111	0	93	-5	96
SMILES	ABCB1 inh	Efflux pump inh	MEKK3 PB1 HTS	ABCG2 block	MEKK2 WT-MEK5	MEKK2 mut-MEK5	MEKK2wt confirm	MEKK2mut-MEK5	MEKK3-MEK5 inh
Cc1cc2c(=O)n(Cc3ccco3)c(SCC(=O)NCc3ccco3)nc2s1	0	0	2.0*[inhibitor]	0	2.0*[inhibitor]	-21	100	11	102
COc1cc(C2C=C(c3cccs3)Nc3ncnn32)cc(OC)c1OC (centres undefined)	2	/	104	9	96	-7	/	/	/
COC(=O)N1c2ccccc2C=Cc2ccccc21	/	0	106	/	111	14	/	/	/
COc1ccccc1CNC(=O)c1ccc(N2CCOCC2)c([N+](=O)[O-])c1	1	0	44*[inhibitor]	28	53	-19	104	3	110
Cc1cccc(C)c1OCCN1CCCC1	/	0	104	/	108	4	/	/	/
CCOC(=O)C1CCCN(S(=O)(=O)c2ccc(S(=O)(=O)N3CCCC3)cc2)C1 (centres undefined)	/	0	/	/	/	/	/	/	/
C1CCC(C23CC4CC(CC(C4)C2)C3)NC1 (centres undefined)	0	0	123*	5	100	7	101	-1	102
Clc1ccc(-c2cn3cc(Br)ccc3n2)cc1Cl	1	0	150*	17	109	0	93	-2	100
CCOC(=O)C1(CCOc2ccccc2)CCN(CC(O)CO)CC1 (centres undefined)	/	0	108	/	110	14	/	/	/
CCOc1cc(N2CCOCC2)c(OCC)cc1NC(=O)CN1CCCC1	1	-1	132*	7	108	1	101	-1	99
Cn1c(=O)n(C)c2cc3[nH]cnc3cc21	/	0	96	/	96	3	/	/	/
Cc1ccc(C(=O)N/C(=C\c2ccc(-c3cccc([N+](=O)[O-])c3)o2)C(=O)NCCCN(C)C)cc1	/	0	112	/	141*	22	113	6	95
COc1cc(O)c(C(CC(=O)N2CCCC(C)C2)c2ccc3c(c2)OCO3)c(OC)c1 (centres undefined)	/	/	121	/	142*	2	104	1	98
Nc1nonc1C(=O)NCCNCc1cc(Br)ccc1OCc1ccccc1F	3	0	81	7	113	-1	/	/	/
